Assay results from ChEMBL document CHEMBL1137695, “Towards an efficient prodrug of the alkylating metabolite monomethyltriazene: synthesis and stability of N-acylamino acid derivatives of triazenes” (Eur J Med Chem, 2009).

Assays:
[1] = Stability in 80% human plasma assessed as half life by HPLC; type: ADME, cell-free
Outline: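 Plasma pooled from seven healthy donors, stored at −18 °C. Incubation at 37 °C in 80% plasma diluted with 0.066 M pH 7.4 isotonic phosphate buffer. Aliquots taken over time, diluted with acetonitrile, centrifuged, supernatant analysed by HPLC at 290 nm. t1/2 fitted from substrate loss; mean of at least 3 determinations ± SD.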

[2] = Octanol-phosphate buffer partition coefficient at pH 7.4 by HPLC; type: physicochemical
Outline: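 Octanol and pH 7.4 phosphate buffer, each pre-saturated with the other, at 25 °C. Compound dissolved in octanol, then shaken with buffer for 30 min to equilibrium. Each phase analysed separately by HPLC (acetonitrile:water 20:80 to 50:50, 290 nm). P taken as ratio of octanol to buffer peak areas. Mean of at least 3 determinations ± SD.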

[3] = Stability in phosphate buffer assessed as half life at pH 7.7 by HPLC; type: physicochemical
Outline: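 Incubation at 37 °C in 0.066 M pH 7.7 isotonic phosphate buffer. Samples injected directly onto HPLC (acetonitrile:water 20:80 to 50:50, detection 290 nm). Half-life calculated from decline in substrate concentration; mean of at least 2 determinations ± SD.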

half-life [1] [h] | logD [2] | half-life [3] [h] | Compound
5.7 | 2.18 | 84.3 | CC(=O)N[C@H](C(=O)N(C)/N=N/c1ccc(C#N)cc1)C(C)C
1 | 1.41 | 9.8 | CC(=O)N[C@@H](C)C(=O)N(C)/N=N/c1ccc(C#N)cc1
1.1 | 2.28 | 9.1 | CCCC(=O)N[C@@H](C)C(=O)N(C)/N=N/c1ccc(C#N)cc1
1.3 | 1.87 | 10.1 | CCC(=O)N[C@@H](C)C(=O)N(C)/N=N/c1ccc(C#N)cc1

Second part, the compound before the results:

Compound | half-life [1] [h] | logD [2] | half-life [3] [h]
CC(=O)N[C@@H](C)C(=O)N(C)/N=N/c1ccc(C)cc1 | 15.1 | 2.45 | 46.5
CC(=O)N[C@@H](C)C(=O)N(C)/N=N/c1ccc(C(N)=O)cc1 | 7.6 | 0.69 | 18.4
CCOC(=O)c1ccc(/N=N/N(C)C(=O)[C@H](C)NC(C)=O)cc1 | 4.6 | 2.52 | 15.7
C[C@H](NC(=O)c1ccccc1)C(=O)N(C)/N=N/c1ccc(C#N)cc1 | 1.6 | 3.04 | 9.2
CC(=O)N[C@@H](C)C(=O)N(C)/N=N/c1ccc(C(C)=O)cc1 | 2.3 | 1.51 | 13.9
CC(=O)N[C@@H](C)C(=O)N(C)/N=N/c1ccc(Br)cc1 | 5.7 | 2.8 | 25.5
CC(=O)N[C@@H](Cc1ccccc1)C(=O)N(C)/N=N/c1ccc(C#N)cc1 | 2.4 | 2.76 | 13.9
CC(=O)NCC(=O)N(C)/N=N/c1ccc(C#N)cc1 | 1.2 | 1.1 | 7.6
